The source made the active and inactive calls. The calls are words filed in the database; no cut-off is given here.

Experiment [1] deals with T1, Bifunctional purine biosynthesis protein ATIC (Homo sapiens, UniProt P31939). The experiment in a line: In vitro inhibitory activity against Aminoimidazole carboxamide ribonucleotide transformylase pre-incubated for 12 hr at 250 uM; Not active. The essentials: (§1)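 The AICAR Tfase assay solution was pre-incubated with inhibitor (250 µM, or 25 µM where the line states) for 12 h at room temperature. The reaction was then started by adding AICAR, and enzyme inhibition was measured.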
T1 sequence (P31939 whole entry, looked up): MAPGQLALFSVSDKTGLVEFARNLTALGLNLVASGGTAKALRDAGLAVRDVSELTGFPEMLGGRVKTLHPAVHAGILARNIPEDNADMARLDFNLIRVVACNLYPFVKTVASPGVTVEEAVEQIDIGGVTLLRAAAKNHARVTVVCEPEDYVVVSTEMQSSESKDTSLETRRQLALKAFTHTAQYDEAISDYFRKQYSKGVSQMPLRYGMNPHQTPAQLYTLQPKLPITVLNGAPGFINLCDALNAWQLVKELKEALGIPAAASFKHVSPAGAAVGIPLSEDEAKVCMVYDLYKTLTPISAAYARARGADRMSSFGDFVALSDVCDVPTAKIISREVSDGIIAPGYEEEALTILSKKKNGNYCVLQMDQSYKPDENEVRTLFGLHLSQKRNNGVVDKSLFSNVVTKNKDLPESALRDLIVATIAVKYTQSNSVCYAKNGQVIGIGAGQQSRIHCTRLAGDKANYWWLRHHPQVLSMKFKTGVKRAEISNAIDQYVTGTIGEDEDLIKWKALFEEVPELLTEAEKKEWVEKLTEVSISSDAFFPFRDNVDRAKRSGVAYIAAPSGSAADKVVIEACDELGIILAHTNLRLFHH

For experiment [2], the system named is CCRF-CEM. The experiment in a line: Cytotoxicity in the absence of hypoxanthine and presence of thymidine against CCRF-CEM cell line. The settings on record: Homo sapiens. In kind it is functional, cell-based. The essentials:
(§2)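 CCRF-CEM cells were grown in purine- and pyrimidine-free medium, with thymidine and/or hypoxanthine added or omitted as each line specifies. The cytotoxic potency was reported as an IC50 (µM).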

Experiment [3] relates to CCRF-CEM. The experiment in a line: Cytotoxicity in the absence of thymidine and hypoxanthine against CCRF-CEM cell line. In kind it is functional, cell-based. The settings on record: Homo sapiens. The essentials: as §2
In experiment [4] the test system is CCRF-CEM. As to the kind of experiment: Cytotoxicity in the absence of thymidine and presence of hypoxanthine against CCRF-CEM cell line. The following applies: Homo sapiens. It counts as functional, cell-based. The essentials: as §2
Experiment [5] concerns CCRF-CEM. As to the kind of experiment: Cytotoxicity in the presence of thymidine and hypoxanthine against CCRF-CEM cell line. In kind it is functional, cell-based. The settings on record: Homo sapiens. Put shortly:
as §2

Experiment [6] has as its target T2, Trifunctional purine biosynthetic protein adenosine-3 (Homo sapiens) (UniProt P22102).
T2 sequence (whole entry): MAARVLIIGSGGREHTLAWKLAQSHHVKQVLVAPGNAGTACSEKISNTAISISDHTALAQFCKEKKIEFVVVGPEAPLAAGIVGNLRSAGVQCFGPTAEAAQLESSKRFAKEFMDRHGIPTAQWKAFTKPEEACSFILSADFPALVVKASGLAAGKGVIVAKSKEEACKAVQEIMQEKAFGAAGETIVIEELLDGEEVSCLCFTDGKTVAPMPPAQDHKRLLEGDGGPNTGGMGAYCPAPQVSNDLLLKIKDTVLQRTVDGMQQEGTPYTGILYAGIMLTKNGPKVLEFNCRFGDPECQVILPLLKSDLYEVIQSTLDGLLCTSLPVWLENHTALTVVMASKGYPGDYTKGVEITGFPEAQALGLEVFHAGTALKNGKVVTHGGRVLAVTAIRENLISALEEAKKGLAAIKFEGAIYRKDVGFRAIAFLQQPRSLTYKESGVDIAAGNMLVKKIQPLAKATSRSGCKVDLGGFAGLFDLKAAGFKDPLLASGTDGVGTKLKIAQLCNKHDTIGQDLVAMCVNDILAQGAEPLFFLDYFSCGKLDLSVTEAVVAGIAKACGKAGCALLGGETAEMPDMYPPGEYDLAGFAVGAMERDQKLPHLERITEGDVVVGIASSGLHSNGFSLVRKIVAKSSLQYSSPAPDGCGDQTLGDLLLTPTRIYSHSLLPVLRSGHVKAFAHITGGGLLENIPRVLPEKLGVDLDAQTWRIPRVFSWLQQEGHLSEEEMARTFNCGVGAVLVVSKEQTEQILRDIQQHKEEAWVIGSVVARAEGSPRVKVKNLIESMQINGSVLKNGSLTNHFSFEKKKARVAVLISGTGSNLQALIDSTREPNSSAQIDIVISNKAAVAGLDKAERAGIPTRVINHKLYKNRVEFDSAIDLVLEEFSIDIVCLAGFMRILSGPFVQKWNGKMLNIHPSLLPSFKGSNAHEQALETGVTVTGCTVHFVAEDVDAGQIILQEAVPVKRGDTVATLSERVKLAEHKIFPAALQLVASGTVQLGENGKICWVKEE
The experiment in a line: In vitro inhibitory activity against Glycinamide ribonucleotide transformylase (GAR Tfase) after 1 hr at 25 uM.

In experiment [7] the target is T2, Trifunctional purine biosynthetic protein adenosine-3 (Homo sapiens). The experiment in a line: In vitro inhibitory activity at 250 uM concentration against Glycinamide ribonucleotide transformylase (GAR Tfase) pre-incubation time (6 hr).
For experiment [8] the target is unchanged. As to the kind of experiment: In vitro inhibitory activity against Glycinamide ribonucleotide transformylase (GAR Tfase+GAR) pre-incubation of 6 hr at 250 uM concentration.
For experiment [9] the target is unchanged. The experiment in a line: In vitro inhibitory activity against Glycinamide ribonucleotide transformylase (GAR Tfase) after 3 min at 25 uM; […].
Experiment [10] shares this target. As to the kind of experiment: In vitro inhibitory activity against Glycinamide ribonucleotide transformylase (GAR Tfase+GAR) following 3 min pre-incubation at 250 uM concentration.
Experiment [11] has the same target. As to the kind of experiment: In vitro inhibitory activity against Glycinamide ribonucleotide transformylase (GAR Tfase) after 30 min at 25 uM; Not active.
Experiment [12] shares this target. The experiment in a line: In vitro inhibitory activity against Glycinamide ribonucleotide transformylase (GAR Tfase+GAR) following 30 min pre-incubation at 250 uM concentration.
The target is the same in experiment [13]. The experiment in a line: In vitro inhibitory activity against Glycinamide ribonucleotide transformylase (GAR Tfase) following 3 min pre-incubation at 250 uM concentration.
For experiment [14] the target is unchanged. The experiment in a line: In vitro activity against Glycinamide ribonucleotide transformylase (GAR Tfase) after 3 min at 25 uM.
Experiment [15] has the same target. The experiment in a line: In vitro activity against Glycinamide ribonucleotide transformylase (GAR Tfase) after 30 min at 25 uM.
For experiment [16] the target is unchanged. The experiment in a line: In vitro inhibitory activity against Glycinamide ribonucleotide transformylase (GAR Tfase) after 30 min at 250 uM; Not active.
Experiment [17] shares this target. As to the kind of experiment: In vitro inhibitory activity against Glycinamide ribonucleotide transformylase (GAR Tfase) after 6 hr at 250 uM; Not active.
Experiment [18] has the same target. As to the kind of experiment: In vitro inhibitory activity against Glycinamide ribonucleotide transformylase (GAR Tfase) after 3 min at 250 uM; Not active.
Experiment [19] deals with T1, Bifunctional purine biosynthesis protein ATIC. As to the kind of experiment: In vitro inhibitory activity against Aminoimidazole carboxamide ribonucleotide transformylase pre-incubed for 12 hr at 250 uM. The essentials:
as §1

Experiment [20] has as its target T2, Trifunctional purine biosynthetic protein adenosine-3 (Homo sapiens). As to the kind of experiment: In vitro inhibitory activity against Glycinamide ribonucleotide transformylase (GAR Tfase) after 6 hr at 25 uM.
Experiment [21] has the same target. The experiment in a line: In vitro inhibitory activity against Glycinamide ribonucleotide transformylase (GAR Tfase) after 30 min at 25 uM.

Consider `COC(=O)c1ccc(CN(CCCc2c(N)nc(N)nc2O)c2cc(F)cc(F)c2[N+](=O)[O-])cc1`, for which the inhibition result in experiment [1], in experiment [9] and in [11] was “inactive” each time. Moreover, the IC50 in [2], in experiment [3], in experiment [4] and in [5] was over 100 µM throughout. For the same compound, the inhibition in [6] was determined as 39%; in experiment [6] (in the assay text read “after 6 hr” for “after 1 hr”) it was 84%; in experiment [7] it was 0%; in experiment [8] it was 6%; in experiment [10], 25%; in [12] it was 12%. This compound also had an inhibition in experiment [13] of 6%. Besides, the % control activity remaining in experiment [14] amounted to 78%; in experiment [15], 76%.
With `Nc1nc(N)c(CCCNc2cc(F)cc(F)c2[N+](=O)[O-])c(O)n1`, the inhibition result in experiment [1], in experiment [16], in experiment [17] and in [18] was “inactive” throughout. The IC50 amounted to 97 µM in experiment [2], 97 µM in [3], 97 µM in [4] and 94 µM in experiment [5]. Moreover, the values for the inhibition in experiment [7] and in [13] were 53% and 80%, respectively.
Regarding `COC(=O)c1ccc(CN(CCc2c(N)nc(N)nc2O)c2cc(F)c([N+](=O)[O-])cc2[N+](=O)[O-])cc1`, the inhibition was determined as 75% in experiment [19]; 2% in experiment [7]; 27% in experiment [8]; 66% in experiment [10]; 54% in [12]; 47% in [13]. For the same compound, the IC50 in [2] came out at 1.9 µM; in experiment [3], 1.3 µM; in experiment [4] it was 1.7 µM; in experiment [5], 1.1 µM.
With `COC(=O)c1ccc(CN(CCCc2c(N)nc(N)nc2O)c2cc(F)c(F)cc2[N+](=O)[O-])cc1`, the inhibition turned out to be 94% in experiment [19]; 0% in experiment [7]; 14% in experiment [8]; 68% in experiment [10]; 54% in experiment [12]; 44% in experiment [13]. For the same compound, the IC50 came to 55 µM in experiment [2], 59 µM in [3], 66 µM in [4] and 53 µM in experiment [5].
With `COC(=O)c1ccc(CN(CCCc2c(N)nc(N)nc2O)c2ccc([N+](=O)[O-])c(F)c2F)cc1`, the inhibition stood at 96% in experiment [19]; 41% in experiment [7]; 75% in experiment [8]; 82% in experiment [10]; 78% in experiment [12]; 61% in experiment [13]. In addition, the 50% inhibitory concentration (IC50) in experiment [2] was determined as 45 µM; in experiment [3], 41 µM; in experiment [4], 55 µM; in [5], 45 µM.
With `COC(=O)c1ccc(CN(CCCc2c(N)nc(N)nc2O)c2cc(F)c([N+](=O)[O-])cc2[N+](=O)[O-])cc1`, the inhibition came out at 77% in [19]; 2% in experiment [6]; 0% in [7]; 0% in experiment [8]; 64% in experiment [10]; 22% in [12]. Moreover, the inhibition turned out to be 46% in experiment [13] and 83% in [21]. In addition, the IC50 in experiment [2] came to 3.9 µM; in experiment [3], 2.5 µM; in experiment [4], 4.3 µM; in experiment [5] it was 3.5 µM. In addition, the results for the % control activity remaining in [20], in experiment [14] and in experiment [15] were 65%, 83% and 77%, respectively. In experiment [9], the inhibition entry is “inactive”.
As for `COC(=O)c1ccc(CN(CCc2c(N)nc(N)nc2O)c2cc(F)ccc2[N+](=O)[O-])cc1`, the inhibition worked out at 94% in experiment [19]; 12% in experiment [7]; 47% in experiment [8]; 81% in experiment [10]; 62% in experiment [12]; 78% in experiment [13]. Also, the IC50 in experiment [2] turned out to be 66 µM; in [3], 72 µM; in experiment [4], 72 µM; in experiment [5] it was 72 µM.
On to `COC(=O)c1ccc(CN(CCCc2c(N)nc(N)nc2O)c2cc(F)ccc2[N+](=O)[O-])cc1`, for which the inhibition entry in experiment [1] is “inactive”. Also, the half-maximal inhibitory concentration (IC50) in [2] was determined as 43 µM; in experiment [3] it was 45 µM; in experiment [4], 55 µM; in [5], 30 µM. For the same compound, the inhibition in experiment [7] turned out to be 0%; in experiment [8], 8%; in experiment [10], 75%; in experiment [12] it was 44%; in experiment [13], 70%.
With `COC(=O)c1ccc(CN(CCc2c(N)nc(N)nc2O)c2ccc([N+](=O)[O-])c(F)c2F)cc1`, the inhibition in experiment [19] is 73%; in experiment [7], 30%; in experiment [8] it was 67%; in [10], 79%; in experiment [12], 85%; in experiment [13] it was 68%. In addition, the IC50 in experiment [2] turned out to be 61 µM; in experiment [3], 48 µM; in experiment [4], 36 µM; in experiment [5] it was 67 µM.
Regarding `COC(=O)c1ccc(CN(CCc2c(N)nc(N)nc2O)c2cc(F)cc(F)c2[N+](=O)[O-])cc1`, in experiment [1], the inhibition result is “inactive”. Also, the IC50 in experiment [2] was 91 µM; in [3] it was over 100 µM; in experiment [4], over 100 µM; in experiment [5] it was over 100 µM. Besides, the inhibition amounted to 0% in experiment [7]; 30% in [8]; 32% in experiment [10]; 29% in experiment [12]; 16% in [13].
`Nc1nc(N)c(CCCNc2cc(F)c(F)cc2[N+](=O)[O-])c(O)n1`: the inhibition turned out to be 98% in [19], 63% in experiment [7] and 87% in experiment [13]. Also, the IC50 in experiment [2] is over 100 µM; in experiment [3], 97 µM; in [4], 97 µM; in experiment [5], 97 µM. Moreover, the inhibition result in experiment [16], in [17] and in experiment [18] was “inactive” throughout.
For the compound `COC(=O)c1ccc(CN(CCc2c(N)nc(N)nc2O)c2cc(F)c(F)cc2[N+](=O)[O-])cc1`, the inhibition result in [1] was “inactive”. The IC50 in [2] is 13 µM; in [3], 12 µM; in [4] it was 11 µM; in [5], 11 µM. The inhibition in experiment [7] was determined as 2%; in [8], 22%; in experiment [10] it was 35%; in experiment [12], 31%; in experiment [13] it was 17%.
`Nc1nc2c(c(=O)[nH]1)C[C@@H](CCc1ccc(C(=O)N[C@@H](CCC(=O)O)C(=O)O)cc1)CN2` [LOMETREXOL]: the half-inhibitory concentration (IC50) in [2] was 0.07 µM; in [3], 0.13 µM; in experiment [4] it was over 100 µM; in experiment [5], over 100 µM.
